ARFGAP1 inhibitor: inhibitors of rat ARFGAP1. 360,000 tested, 0.26% active. AID 651572. Arfgap1-stimulated ARF1 GTP hydrolysis, GDP FP detection. inhibition, % at 16.5 µM. Q62848;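 active means inhibition above a per-plate limit, mean inhibition of low control wells plus 3 SD, cut at about 25% in these data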;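 further: 0% = DMSO wells with enzyme and 100% = wells lacking Arfgap1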
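Material: rat Arfgap1 GAP domain (His6, aa 1-136), purified enzyme. Also added: human ARF1(Δ1-17)-GTP substrate. Compound dosing: 16.5 µM single point, 1.26% DMSO. Timing: enzyme reaction 120 min at 25 °C after 20 min preincubation. Signal: GDP detection by fluorescence polarization. Read-out basis: percent inhibition of GAP-stimulated GDP formation, scaled between DMSO and no-Arfgap1 medians.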
pPAFAH inh: pPAFAH (human) enzyme inhibition; Q13093; recombinant pPAFAH, FP-rhodamine probe fluorescence polarization; inhibition, % at 3.39 µM; 330,000 tested, 1.5% active; AID 463082;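 active means inhibition above the mean inhibition across the screen plus 3 SD, cut at about 25% in these data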;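 further: inhibitors block binding of the rhodamine activity-based probe so polarization drops; 0% = enzyme with DMSO and 100% = wells lacking pPAFAH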
PAFAH1B3 FP inh: inhibitors of human PAFAH1B3; recombinant PAFAH1B3, FP-rhodamine probe, fluorescence polarization; 340,000 tested, 0.28% active; Q15102; inhibition, % at 3.39 µM;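 active means inhibition above the screen-wide average of all tested compounds plus 3 SD, cut at about 25% in these data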;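 further: 0% = enzyme with DMSO only and 100% = wells lacking PAFAH1B3 protein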
Target sequence (Q15102 whole entry, looked up): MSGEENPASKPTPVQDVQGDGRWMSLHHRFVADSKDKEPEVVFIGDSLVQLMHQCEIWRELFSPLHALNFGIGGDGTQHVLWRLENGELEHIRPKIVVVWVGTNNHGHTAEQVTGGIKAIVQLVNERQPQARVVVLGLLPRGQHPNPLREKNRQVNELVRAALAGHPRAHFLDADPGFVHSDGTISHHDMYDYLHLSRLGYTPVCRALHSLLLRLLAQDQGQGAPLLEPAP
PAFAH2 inh: inhibitors of human PAFAH2 | Q99487 | recombinant PAFAH2, FP-rhodamine activity probe, fluorescence polarization | inhibition, % at 3.39 µM | 340,000 tested, 0.99% active | AID 492956;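 active means inhibition above the mean over all tested compounds plus 3 SD, cut at about 30% in these data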;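 further: inhibitors block probe labeling of enzyme so polarization drops; 0% = enzyme with DMSO and 100% = wells lacking PAFAH2 protein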
PAFAH1B2 FP inh: PAFAH1B2 (human) inhibition; inhibition, % at 3.39 µM; AID 492953; 340,000 tested, 1.2% active; recombinant PAFAH1B2, FP-rhodamine activity probe, fluorescence polarization;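 active means inhibition above the mean of all tested compounds plus 3 SD, cut at about 24% in these data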;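 further: 0% = enzyme with DMSO and 100% = wells lacking PAFAH1B2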
ASAP1 inh: ASAP1 ArfGAP inhibition; inhibition, % at 16.5 µM; 360,000 tested, 0.19% active; ASAP1-stimulated ARF1 GTP hydrolysis, GDP FP detection; in the data active means inhibition above about 25%;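 further: 0% = vehicle with enzyme and substrate and 100% = no enzyme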
Target sequence (Q9ULH1 325-724 limits assumed): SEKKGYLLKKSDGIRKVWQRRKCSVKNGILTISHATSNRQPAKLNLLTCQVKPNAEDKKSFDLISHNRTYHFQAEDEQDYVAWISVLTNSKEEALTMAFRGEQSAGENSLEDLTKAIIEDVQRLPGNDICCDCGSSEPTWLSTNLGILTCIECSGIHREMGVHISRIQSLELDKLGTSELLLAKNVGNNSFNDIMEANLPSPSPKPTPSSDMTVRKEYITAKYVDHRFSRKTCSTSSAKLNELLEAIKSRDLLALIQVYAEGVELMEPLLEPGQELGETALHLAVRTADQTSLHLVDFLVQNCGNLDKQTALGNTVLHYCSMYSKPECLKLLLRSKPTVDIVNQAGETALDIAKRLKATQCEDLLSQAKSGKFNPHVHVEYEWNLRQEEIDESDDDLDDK
pPAFAH confirm: confirmation of human plasma PAF acetylhydrolase (pPAFAH) inhibitors; AID 463230; shares compounds with pPAFAH inh; recombinant pPAFAH, FP-Rh probe fluorescence polarization; 2,300 tested, 72% active; inhibition, % at 3.39 µM;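 active means mean inhibition of the triplicate above the hit cutoff set for the earlier primary screen, cut at about 25% in these data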;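 further: 0% = enzyme with DMSO and 100% = wells lacking pPAFAH enzyme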
Starred values were filed as active, the others as inactive; · = not tested or not shown. An excerpt weighted towards active compounds, which were near 2.8% of everything screened.

SMILES	ARFGAP1 inhibitor	pPAFAH inh	PAFAH1B3 FP inh	PAFAH2 inh	PAFAH1B2 FP inh	ASAP1 inh	pPAFAH confirm
O=C1NC(=Nc2ccc(O)cc2)S/C1=C\C=C\c1ccco1	0	53*	10	8	1	0	14
O=C(c1cc(-c2ccc(Cl)cc2Cl)on1)N1CCCCCC1	-5	4	7	7	5	-10	·
O=C1C=C(OCCCl)CC(c2cccc(Cl)c2)O1 (centres undefined)	1	·	·	·	·	-3	·
COc1ccccc1NCC(O)COc1ccc(C(C)(C)C)cc1 (centres undefined)	-3	9	10	6	7	-1	·
S=C1NCN(Cc2ccco2)CN1	-8	-8	5	0	5	-2	·
Cc1c(Cl)cnc(NC(=O)COC(=O)C2CC3CCCC(C2)C3=O)c1Cl (centres undefined)	-5	6	0	22	0	-3	·
COc1ccc(OC)c(NC(=O)CSc2sc3c(O)cc(=O)[nH]c3c2C#N)c1	-5	20	7	25	8	5	·
COc1cc(NC(=O)N2CCc3nc(Nc4cc(Cl)cc(Cl)c4)ncc3C2)cc(OC)c1OC	14	·	·	·	·	-1	·
COc1cc2nc(CN3CCOCC3)n(CC(=O)N3CCCCCC3)c(=O)c2cc1OC	-7	56*	3	2	2	-17	5
COc1ccc(S(=O)(=O)Nc2c(C)n(C)n(-c3ccccc3)c2=O)c(Cl)c1Cl	-4	62*	-2	-3	3	0	6
N#Cc1c(NC(=O)c2ccccc2Cl)n(Cc2ccccc2)c2nc3ccccc3nc12	0	38*	63*	64*	53*	-6	35*
O=C(CSc1nc2cc([N+](=O)[O-])ccc2n1-c1ccccc1)NCc1ccc2c(c1)OCO2	-2	44*	4	3	-6	-8	37*
CC(C)=CCc1cc2c(=O)c3c(O)c4c(cc3oc2c(O)c1O)OC(C)C4(C)C (centres undefined)	·	67*	·	·	·	·	86*
CC(C)(c1ccc(O)cc1)c1ccc(O)c(C(=O)O)c1	5	·	·	·	·	-3	·
S=c1[nH]nc(-c2cc(-c3ccccc3)n[nH]2)n1/N=C/c1ccc(Br)s1	5	54*	14	27	10	3	70*
COc1ccc(S(=O)(=O)N2CCCCC2)cc1NC(=O)CCCNC(=O)c1ccc(Cl)cc1	12	2	-1	4	1	-10	·
CCOc1ccc(-n2ccnc2)nn1	8	45*	6	-8	1	-8	4
COc1cccc(CN(C)CC(=O)Nc2cccc(S(=O)(=O)N(C)c3ccccc3)c2)c1OC	1	·	5	7	3	-2	·
Cc1ccc(C(=O)Nc2nnc(CC(=O)N/N=C/c3ccc(O)c(O)c3)s2)cc1	-18	51*	19	28	14	15	87*
Nc1c(S(=O)(=O)O)cc(NC(=O)c2ccccc2)c2c1C(=O)c1ccccc1C2=O	·	84*	49*	54*	34*	·	90*
COc1ccc2nc(SCC(=O)NC3CCCCC3C)[nH]c2c1 (centres undefined)	-8	7	7	-1	-6	-12	·
CC(=O)Oc1ccc(-c2cc3ccc(OC(C)=O)cc3oc2=O)cc1	-8	-1	5	6	4	-10	·
Oc1oc(-c2ccccc2)nc1C=Nc1cccc2ccccc12	6	5	10	18	4	-1	·
COc1ccc(CCNC(=O)c2cc(-c3ccco3)nc3ccccc23)cc1	0	36*	·	·	·	-9	15
COc1ccc(CNC(=O)/C=C/c2ccc(S(=O)(=O)NCc3ccco3)cc2)cc1OC	-4	16	4	-2	-7	11	·
SMILES	ARFGAP1 inhibitor	pPAFAH inh	PAFAH1B3 FP inh	PAFAH2 inh	PAFAH1B2 FP inh	ASAP1 inh	pPAFAH confirm
CCN(CC)c1ccc(NC(=O)CSc2nc3nc(C)cc(C)c3c(=O)[nH]2)cc1	12	15	5	15	7	-3	·
COc1cc([N+](=O)[O-])cc(/C=N/NC(=O)C(C)Nc2cccc3ccccc23)c1O (centres undefined)	-3	40*	14	2	8	-7	59*
Cn1cccc1CC(=O)N/N=C/c1cccc2ccccc12	6	13	-4	5	5	9	·
Cc1cccc(C(=O)OCC(=O)NCc2ccc(Cl)cc2)c1	2	·	·	·	·	-15	·
[C-]#[N+][C@H](O[C@@H]1O[C@H](CO)[C@@H](O)[C@H](O)[C@H]1O)c1ccccc1	3	7	0	-5	4	2	·
O=C1CC(/C=C/c2ccccn2)=Nc2ccccc2N1	0	5	9	3	2	-1	·
Cc1oc(-c2ccc(Cl)cc2)cc1-c1nn2c(-c3ccoc3C)nnc2s1	-5	53*	-1	28	3	10	43*
Cc1ccc(NS(=O)(=O)c2ccc3[nH]c(=O)oc3c2)cc1Cl	2	48*	7	4	10	-3	58*
COP(=O)(OC)c1nc(-c2cccc3ccccc23)oc1NCCc1ccccc1	0	38*	8	4	3	-1	31*
N#Cc1c(SCC(=O)Nc2nncs2)sc2c(O)cc(=O)[nH]c12	8	49*	36*	37*	14	0	10
CC(=O)Nc1cccc(NC(=O)COC(=O)C2CC3CCCC(C2)C3=O)c1 (centres undefined)	0	-3	15	-4	-3	-4	·
Cc1cccc(C(C)C)c1NC(=O)c1ccc(OCC2CCCO2)cc1 (centres undefined)	7	0	0	2	5	2	·
CN1C(=O)NC(c2ccccc2[N+](=O)[O-])C2=C1CCCC2=O (centres undefined)	1	72*	58*	67*	49*	8	17
COc1ccc(S(=O)(=O)Nc2c(C(=O)O)[nH]c3ccccc23)c(OC)c1	-6	51*	9	6	12	-3	5
N#C/C(=C/c1ccc(O)c(O)c1)c1nc2ccccc2[nH]1	-2	63*	58*	62*	45*	-3	79*
COc1cc(/C=C2/C(=O)NN(c3ccc(Cl)c(Cl)c3)C2=O)cc([N+](=O)[O-])c1O	-10	52*	18	36*	31*	-11	33*
Cc1ccc(N=Cc2cc(Cc3ccccc3Cl)cc([N+](=O)[O-])c2O)c(O)c1	·	48*	8	12	9	·	62*
c1ccc(-c2csc3ncnc(NCCN4CCOCC4)c23)cc1	0	5	-8	2	4	2	·
